{"source": "ChEMBL document CHEMBL1121885", "about": "“Inhibition of inosinic acid dehydrogenase by 8-substituted purine nucleotides” (J Med Chem, 1981)", "target": "T1, Inosine-5'-monophosphate dehydrogenase (Escherichia coli K-12, UniProt P0ADG7)", "T1 sequence (P0ADG7 whole entry)": "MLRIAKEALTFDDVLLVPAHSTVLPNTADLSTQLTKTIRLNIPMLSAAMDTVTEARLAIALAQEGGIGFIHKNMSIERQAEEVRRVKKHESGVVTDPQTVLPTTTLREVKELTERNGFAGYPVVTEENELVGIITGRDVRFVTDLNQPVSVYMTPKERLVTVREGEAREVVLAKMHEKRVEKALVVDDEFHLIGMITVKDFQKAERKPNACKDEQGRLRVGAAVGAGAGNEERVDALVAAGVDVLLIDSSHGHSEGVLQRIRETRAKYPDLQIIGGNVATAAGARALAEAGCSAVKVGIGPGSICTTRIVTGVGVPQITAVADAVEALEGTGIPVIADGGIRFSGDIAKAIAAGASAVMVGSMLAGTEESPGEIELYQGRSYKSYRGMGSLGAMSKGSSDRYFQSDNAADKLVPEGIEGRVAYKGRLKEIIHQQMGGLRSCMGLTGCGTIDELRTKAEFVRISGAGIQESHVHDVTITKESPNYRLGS", "assay": "Inhibition of inosine monophosphate dehydrogenase in Escherichia coli", "in_short": "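E. coli B IMP-DH (0-40% ammonium sulfate fraction of frozen paste, redissolved in 0.05 M Tris pH 8.5). Enzyme-started, 25 °C, NADH rise at 360 nm; Ki from weighted fit to linear competitive equation.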"}
{"smiles": "Nc1ncnc2c1nc(SCc1ccc(C(=O)O)cc1)n2C1O[C@H](COP(=O)(O)O)[C@@H](O)[C@H]1O", "note": "(some centres not stated)", "values": [{"measurement": "Ki", "value": 196, "unit": "µM"}]}
{"smiles": "Nc1ncnc2c1nc(Br)n2[C@@H]1O[C@H](COP(=O)(O)O)[C@@H](O)[C@H]1O", "values": [{"measurement": "Ki", "value": 161, "unit": "µM"}]}
{"smiles": "Nc1ncnc2c1nc(SCc1ccc(Cl)cc1)n2C1O[C@H](COP(=O)(O)O)[C@@H](O)[C@H]1O", "note": "(some centres not stated)", "values": [{"measurement": "Ki", "value": 53, "unit": "µM"}]}
{"smiles": "CC(C)(C)c1ccc(CSc2nc3c(=O)[nH]cnc3n2C2O[C@H](COP(=O)(O)O)[C@@H](O)[C@H]2O)cc1", "note": "(some centres not stated)", "values": [{"measurement": "Ki", "value": 129, "unit": "µM"}]}
{"smiles": "Nc1ncnc2c1nc(NCc1ccccc1)n2C1O[C@H](COP(=O)(O)O)[C@@H](O)[C@H]1O", "note": "(some centres not stated)", "values": [{"measurement": "Ki", "value": 275, "unit": "µM"}]}
{"smiles": "O=c1[nH]cnc2c1nc(SCc1ccc(Cl)cc1)n2C1O[C@H](COP(=O)(O)O)[C@@H](O)[C@H]1O", "note": "(some centres not stated)", "values": [{"measurement": "Ki", "value": 29, "unit": "µM"}]}
{"smiles": "O=P(O)(O)OC[C@H]1OC(n2c(Sc3ccccc3)nc3c(O)ncnc32)[C@H](O)[C@@H]1O", "note": "(some centres not stated)", "values": [{"measurement": "Ki", "value": 68, "unit": "µM"}]}
{"smiles": "Nc1ncnc2c1nc(Sc1ccc(Cl)cc1)n2C1O[C@H](COP(=O)(O)O)[C@@H](O)[C@H]1O", "note": "(some centres not stated)", "values": [{"measurement": "Ki", "value": 70, "unit": "µM"}]}
{"smiles": "Nc1ncnc2c1nc(SCc1cc([N+](=O)[O-])cc([N+](=O)[O-])c1)n2C1O[C@H](COP(=O)(O)O)[C@@H](O)[C@H]1O", "note": "(some centres not stated)", "values": [{"measurement": "Ki", "value": 21, "unit": "µM"}]}
{"smiles": "N#Cc1ccc(CSc2nc3c(O)ncnc3n2C2O[C@H](COP(=O)(O)O)[C@@H](O)[C@H]2O)cc1", "note": "(some centres not stated)", "values": [{"measurement": "Ki", "value": 19, "unit": "µM"}]}
{"smiles": "COc1ccc(CSc2nc3c(=O)[nH]cnc3n2C2O[C@H](COP(=O)(O)O)[C@@H](O)[C@H]2O)cc1", "note": "(some centres not stated)", "values": [{"measurement": "Ki", "value": 41, "unit": "µM"}]}
{"smiles": "Nc1ncnc2c1nc(Sc1ccccc1)n2C1O[C@H](COP(=O)(O)O)[C@@H](O)[C@H]1O", "note": "(some centres not stated)", "values": [{"measurement": "Ki", "value": 137, "unit": "µM"}]}
{"smiles": "O=[N+]([O-])c1ccc(CSc2nc3c(O)ncnc3n2C2O[C@H](COP(=O)(O)O)[C@@H](O)[C@H]2O)cc1", "note": "(some centres not stated)", "values": [{"measurement": "Ki", "value": 26, "unit": "µM"}]}
{"smiles": "COc1ccc(CSc2nc3c(N)ncnc3n2C2O[C@H](COP(=O)(O)O)[C@@H](O)[C@H]2O)cc1", "note": "(some centres not stated)", "values": [{"measurement": "Ki", "value": 84, "unit": "µM"}]}
{"smiles": "Nc1ncnc2c1nc(SCc1ccc(F)cc1)n2C1O[C@H](COP(=O)(O)O)[C@@H](O)[C@H]1O", "note": "(some centres not stated)", "values": [{"measurement": "Ki", "value": 74, "unit": "µM"}]}
{"smiles": "O=c1[nH]cnc2c1nc(Sc1cccc(C(F)(F)F)c1)n2C1O[C@H](COP(=O)(O)O)[C@@H](O)[C@H]1O", "note": "(some centres not stated)", "values": [{"measurement": "Ki", "value": 105, "unit": "µM"}]}
{"smiles": "O=P(O)(O)OC[C@H]1OC(n2c(NCc3ccccc3)nc3c(O)ncnc32)[C@H](O)[C@@H]1O", "note": "(some centres not stated)", "values": [{"measurement": "Ki", "value": 236, "unit": "µM"}]}
{"smiles": "CCCCCSc1nc2c(N)ncnc2n1C1O[C@H](COP(=O)(O)O)[C@@H](O)[C@H]1O", "note": "(some centres not stated)", "values": [{"measurement": "Ki", "value": 84, "unit": "µM"}]}
{"smiles": "Nc1ncnc2c1nc(SCc1ccc([N+](=O)[O-])cc1)n2C1O[C@H](COP(=O)(O)O)[C@@H](O)[C@H]1O", "note": "(some centres not stated)", "values": [{"measurement": "Ki", "value": 52, "unit": "µM"}]}
{"smiles": "O=[N+]([O-])c1ccc(CCSc2nc3c(O)ncnc3n2C2O[C@H](COP(=O)(O)O)[C@@H](O)[C@H]2O)cc1", "note": "(some centres not stated)", "values": [{"measurement": "Ki", "value": 54, "unit": "µM"}]}
{"smiles": "Nc1ncnc2c1nc(SCCc1ccc([N+](=O)[O-])cc1)n2C1O[C@H](COP(=O)(O)O)[C@@H](O)[C@H]1O", "note": "(some centres not stated)", "values": [{"measurement": "Ki", "value": 68, "unit": "µM"}]}
{"smiles": "Nc1ncnc2c1nc(SCCCc1ccccc1)n2C1O[C@H](COP(=O)(O)O)[C@@H](O)[C@H]1O", "note": "(some centres not stated)", "values": [{"measurement": "Ki", "value": 64, "unit": "µM"}]}
{"smiles": "Nc1ncnc2c1nc(SCc1ccc([N+](=O)[O-])cc1Cl)n2C1O[C@H](COP(=O)(O)O)[C@@H](O)[C@H]1O", "note": "(some centres not stated)", "values": [{"measurement": "Ki", "value": 17, "unit": "µM"}]}
{"smiles": "O=c1[nH]cnc2c1nc(SCc1ccccc1)n2C1O[C@H](COP(=O)(O)O)[C@@H](O)[C@H]1O", "note": "(some centres not stated)", "values": [{"measurement": "Ki", "value": 46, "unit": "µM"}]}
{"smiles": "Nc1ncnc2c1nc(SCc1cccc([N+](=O)[O-])c1)n2C1O[C@H](COP(=O)(O)O)[C@@H](O)[C@H]1O", "note": "(some centres not stated)", "values": [{"measurement": "Ki", "value": 47, "unit": "µM"}]}
{"smiles": "CC(C)(C)c1ccc(CSc2nc3c(N)ncnc3n2C2O[C@H](COP(=O)(O)O)[C@@H](O)[C@H]2O)cc1", "note": "(some centres not stated)", "values": [{"measurement": "Ki", "value": 130, "unit": "µM"}]}
{"smiles": "O=c1[nH]cnc2c1nc(Br)n2C1O[C@H](COP(=O)(O)O)[C@@H](O)[C@H]1O", "note": "(some centres not stated)", "values": [{"measurement": "Ki", "value": 271, "unit": "µM"}]}
{"smiles": "Nc1ncnc2c1nc(S)n2C1O[C@H](COP(=O)(O)O)[C@@H](O)[C@H]1O", "note": "(some centres not stated)", "values": [{"measurement": "Ki", "value": 98, "unit": "µM"}]}
{"smiles": "Nc1ncnc2c1nc(SCCc1ccccc1)n2C1O[C@H](COP(=O)(O)O)[C@@H](O)[C@H]1O", "note": "(some centres not stated)", "values": [{"measurement": "Ki", "value": 91, "unit": "µM"}]}
{"smiles": "Nc1ncnc2c1nc(SCc1ccccc1)n2C1O[C@H](COP(=O)(O)O)[C@@H](O)[C@H]1O", "note": "(some centres not stated)", "values": [{"measurement": "Ki", "value": 124, "unit": "µM"}]}
{"smiles": "N#Cc1ccc(CSc2nc3c(N)ncnc3n2C2O[C@H](COP(=O)(O)O)[C@@H](O)[C@H]2O)cc1", "note": "(some centres not stated)", "values": [{"measurement": "Ki", "value": 58, "unit": "µM"}]}
{"smiles": "Nc1ncnc2c1ncn2[C@@H]1O[C@H](COP(=O)(O)O)[C@@H](O)[C@H]1O", "note": "[ADENOSINE PHOSPHATE]", "values": [{"measurement": "Ki", "value": 450, "unit": "µM"}]}
